Reference: PubChem BioAssay AID602422 (The Scripps Research Institute Molecular Screening Center, 2012)
Where “and” joins values, the source holds several entries; their conditions need not be identical. Equal entries are not always repeated. Calls of active or inactive are those of the source.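 Rule for the calls: active = remaining nuclease activity at or below 52% of the solvent-only control at any tested dose; inactive = above 52% at every tested dose.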

tested on: ATP-dependent helicase/nuclease AddAB (Helicobacter pylori 26695); assay: remaining H. pylori AddAB nuclease activity – biochemical, radioactivity, purified enzyme, 100 µM, powder samples, late-stage follow-up (AID 602422); conditions: [3H]-dsDNA TCA-soluble nuclease assay, at 100 µM, active compounds read low
Procedure, shortened: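 Test system: purified AddAB / Reagent: tritiated phage T7 dsDNA substrate at 6 µM nucleotides (2 µg/mL) / Timing: nuclease reaction for 20 min at 37 °C / Detection: scintillation counting of acid (TCA)-soluble radioactive DNA product / Read-out: percent nuclease activity versus DMSO control, minus enzyme-free background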

Row | SMILES | remaining nuclease activity
1 | CCn1cc(C(=O)O)c(=O)c2cc(F)c(N3CCN(C(=S)Nc4cccc(C(F)(F)F)c4)CC3)cc21 | 9%
2 | CNC(=O)c1c(NC(=O)c2nc(SCc3ccccc3)ncc2Cl)sc2c1CCCC2 | 21%
3 | CCn1cc(C(=O)O)c(=O)c2cnc(N3CCN(C(=S)Nc4ccccc4Cl)CC3)nc21 | 74% (inactive)
4 | CCn1cc(C(=O)O)c(=O)c2cnc(N3CCN(C(=S)NC(=O)c4cccnc4)CC3)nc21 | 101% (inactive)
5 | CCn1cc(C(=O)O)c(=O)c2cnc(N3CCN(C(=S)Nc4ccc5c(c4)OCO5)CC3)nc21 | 46%
6 | CSc1ncc(Cl)c(C(=O)Nc2sc3c(c2C#N)CCC(C)C3)n1 (stereo not drawn) | 100% (inactive)
7 | CCn1cc(C(=O)O)c(=O)c2cnc(N3CCN(C(=S)NC)CC3)nc21 | 101% (inactive)
8 | Cc1sc(NC(=O)c2cnccn2)c(C(=O)OC(C)C)c1-c1ccccc1 | 33%
9 | N#Cc1c(NC(=O)C2CC=CCC2C(=O)O)sc2c1CCC2 (stereo not drawn) | 92% (inactive)
10 | COC(=O)c1c(-c2cccc(C)c2)csc1NC(=O)c1cnccn1 | 88% (inactive)
11 | CCn1cc(C(=O)O)c(=O)c2cnc(N3CCN(C(=S)NC(C)c4ccccc4)CC3)nc21 (stereo not drawn) | 13%
12 | CCn1cc(C(=O)O)c(=O)c2cnc(N3CCN(C(=S)NC4CC5CCC4C5)CC3)nc21 (stereo not drawn) | 6%
13 | N#Cc1c(NC(=O)c2ccc(-c3ccccc3[N+](=O)[O-])o2)sc2c1CCCC2 | 73% (inactive)
14 | CCn1cc(C(=O)O)c(=O)c2cnc(N3CCN(C(=S)Nc4ccccc4F)CC3)nc21 | 74% (inactive)
15 | CCn1cc(C(=O)O)c(=O)c2cnc(N3CCN(C(=S)NC(=O)c4ccccc4Cl)CC3)nc21 | 93% (inactive)
16 | COC(=O)c1c(-c2ccccc2)csc1NC(=O)c1cnccn1 | 31%
17 | CCn1cc(C(=O)O)c(=O)c2cnc(N3CCN(C(=S)Nc4ccccc4C(F)(F)F)CC3)nc21 | 90% (inactive)
18 | CCn1cc(C(=O)O)c(=O)c2cnc(N3CCN(C(=S)NCc4ccccc4)CC3)nc21 | 55% (inactive)
19 | CCn1cc(C(=O)O)c(=O)c2cnc(N3CCN(C(=S)Nc4ccccc4C)CC3)nc21 | 81% (inactive)
20 | CSc1ncc(Cl)c(C(=O)Nc2sc3c(c2C(=O)NC2CCS(=O)(=O)C2)CCC(C)C3)n1 (stereo not drawn) | 77% (inactive)
21 | COC(=O)c1c(NC(=O)c2cnccn2)sc2c1CCCC2 | 93% (inactive)
22 | N#Cc1c(NC(=O)c2cnccn2)sc2c1CCCCCC2 | 70% (inactive)
23 | C=CCNC(=S)N1CCN(c2ncc3c(=O)c(C(=O)O)cn(CC)c3n2)CC1 | 93% (inactive)
24 | CCn1cc(C(=O)O)c(=O)c2cnc(N3CCN(C(=S)Nc4cccc(C(F)(F)F)c4)CC3)nc21 | 8%
25 | Cc1ccc(C(=O)Nc2sc3c(c2C#N)CCC3)o1 | 98% (inactive)
26 | CCn1cc(C(=O)O)c(=O)c2cnc(N3CCN(C(=S)Nc4ccccc4OC)CC3)nc21 | 68% (inactive)
27 | N#Cc1c(NC(=O)c2ccccc2C(=O)O)sc2c1CCCC2 | 55% (inactive)

Row | SMILES | remaining nuclease activity
28 | Cn1nccc1C(=O)Nc1sc2c(c1C#N)CCCC2 | 71% (inactive)
29 | CCn1cc(C(=O)O)c(=O)c2cnc(N3CCN(C(=S)NC(=O)c4ccco4)CC3)nc21 | 89% (inactive)
30 | CCn1cc(C(=O)O)c(=O)c2cnc(N3CCN(C(=O)Nc4ccccc4)CC3)nc21 | 92% (inactive)
31 | Cc1ccc(C(=O)Nc2sc3c(c2C#N)CCCCC3)o1 | 72% (inactive)
32 | N#Cc1c(NC(=O)c2cccc(F)c2)sc2c1CCCC2 | 65% (inactive)
33 | N#Cc1c(NC(=O)c2cnccn2)sc2c1CCCC2 | 10% and 36%
34 | N#Cc1c(NC(=O)c2ccc([N+](=O)[O-])o2)sc2c1CCCC2 | 92% (inactive)
35 | CCn1cc(C(=O)O)c(=O)c2cnc(N3CCN(C(=S)Nc4ccc5c(c4)OCCO5)CC3)nc21 | 62% (inactive)
36 | CC1CCc2c(sc(NC(=O)c3cccs3)c2C#N)C1 (stereo not drawn) | 92% (inactive)
37 | NC(=O)c1c(NC(=O)c2cnccn2)sc2c1CCCC2 | 87% (inactive)
38 | CCn1cc(C(=O)O)c(=O)c2cnc(N3CCN(C(=S)Nc4ccccc4)CC3)nc21 | 83% (inactive)
39 | CC1(C)Cc2c(sc(NC(=O)c3ccco3)c2C#N)CO1 | 69% (inactive)
40 | Cc1sc(NC(=O)c2ccc(Br)o2)c(C#N)c1C | 40%
41 | CCn1cc(C(=O)O)c(=O)c2cnc(N3CCNCC3)nc21 | 103% (inactive)
42 | CCn1cc(C(=O)O)c(=O)c2cnc(N3CCN(C(=S)NC(=O)c4cccc(C)c4)CC3)nc21 | 95% (inactive)
43 | CC1CCc2c(sc(NC(=O)c3cnccn3)c2C#N)C1 (stereo not drawn) | 91% (inactive)
44 | Nc1c(NC(=O)c2ccc([N+](=O)[O-])o2)sc2c1CCCC2 | 116% (inactive)
45 | N#Cc1c(NC(=O)c2ccccc2)sc2c1CCC2 | 111% (inactive)
46 | CCn1cc(C(=O)O)c(=O)c2cnc(N3CCN(C(=S)Nc4ccc(Cl)cc4)CC3)nc21 | 19%
47 | CCC(C)(C)C1CCc2c(sc(NC(=O)c3cnccn3)c2C#N)C1 (stereo not drawn) | 103% (inactive)
48 | N#Cc1c(NC(=O)c2cc(-c3ccccc3)on2)sc2c1CCCC2 | 42%
49 | CCn1cc(C(=O)O)c(=O)c2cc(F)c(N3CCN(C(=S)Nc4ccccc4C(F)(F)F)CC3)cc21 | 51%
50 | CCn1cc(C(=O)O)c(=O)c2cnc(N3CCN(C(=S)Nc4ccc(F)cc4)CC3)nc21 | 43%
51 | CC1CCc2c(sc(NC(=O)c3ccc([N+](=O)[O-])o3)c2N)C1 (stereo not drawn) | 128% (inactive)
52 | CC1CCc2c(sc(NC(=O)c3ccc([N+](=O)[O-])o3)c2C#N)C1 (stereo not drawn) | 89% (inactive)
53 | N#Cc1c(NC(=O)c2ccco2)sc2c1CCC2 | 41%
